Experimental data taken from ChEMBL document CHEMBL4513216, “Probing the Open Global Health Chemical Diversity Library for Multistage-Active Starting Points for Next-Generation Antimalarials” (ACS Infect Dis, 2020).

Assay: Toxicity liver stage against HepG2, at 10uM
Format: cell-based
Parameters: test concentration 10 uM, cell line HepG2-A16-CD81EGFP
Details: human, HepG2-A16-CD81EGFP cells; read-out: INHIBITION
Outline: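 Uninfected HepG2-A16-CD81EGFP cells, 3 × 10^3 per well, 1536-well, plated on prespotted compound at 10 μM final, parasite-free screening media added to match infected plates; puromycin 10 μM positive, DMSO 0.5% negative; run in parallel with 48 h PbLuc assay at 37 °C, 5% CO2; viability by CellTiter-Glo luminescence, normalized to controls.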

SMILES	cytotoxicity at 10 µM [%]
Cc1ccc(S(=O)(=O)Nc2c(C)nn(C)c2C)cc1C	12.9
CN1CCC(NC(=O)NCc2csc(Br)c2)CC1	-8.92
CC(C)(C)c1cc(C[C@H]2CNCC[C@H]2CC(=O)NCc2cccs2)no1	-2.28
CCOC(=O)CNC(=O)NCc1cccn1Cc1cccc(C)c1	9.24
CCC(C)[C@H](NC(=O)c1cc(F)ccc1-n1cnnn1)C(=O)OC (stereo partly specified)	2.53
COC(=O)c1cc2c(=O)n(C3CCCC3)ccc2nc1C	-43.9
O=c1c(NCCc2ccc(O)cc2)c(NCc2ccco2)c1=O	-10.7
O=C(CCCNc1ncccn1)Nc1ccc(Cn2cncn2)cc1	0.55
COc1ccc2cc(NC(=O)CCCNc3ncccn3)cnc2c1	-50.5
CCOc1cc(NC(=O)C2CC(=O)N(c3cccc(OC)c3)C2)ncn1 (stereo unspecified)	-4.31
O=S(=O)(NCC(O)c1ccoc1)c1ccc(Cl)s1 (stereo unspecified)	-9.34
CC(C)c1nc(-c2cc(C(=O)O)c3ccccn23)cs1	7.43
Cc1ccc(CN2CC[C@@H]3CN(S(C)(=O)=O)CCO[C@@H]3C2)o1	8.76
CC(C)N1CCCc2sc(C(=O)NC3CC3)nc21	-143
O=c1cc(Cn2cncn2)nc2n1CCCN(Cc1ccco1)C2	7.61
CNC(=O)CSc1cnn(CC(=O)Nc2cccc(Cl)c2C)c(=O)c1Cl	-17.6
CC(C)(C)NCc1nn(Cc2ccccc2)nc1-c1ccccc1	11.9
COc1cccc(C(C)Nc2ncnc3c2NC(=O)CN3)c1 (stereo unspecified)	9.76
COc1ccc(CNc2ncnc3c2NC(=O)CN3)cc1	11.8
CCN(CC)C(=O)c1ccn(COc2cc(C)cc(C)c2)n1	13.9
Cc1cc(N(C)C)nc(C2COCCN2Cc2cscn2)n1 (stereo unspecified)	-6.94
O=C(CCc1ccc(Cl)cc1)N[C@@H]1CC[C@@H](O)[C@@H]1O	3.85
Cn1cc(C2=NOC(C(=O)NC3(c4ccccc4F)CCCC3)C2)cn1 (stereo unspecified)	-0.269

SMILES	cytotoxicity at 10 µM [%]
COCCN1CCC(c2cncc(-c3ccccc3C)n2)CC1	-15.1
O=C1NCC2(CCCN(Cc3ccc(F)cc3)C2)Oc2ccccc21 (stereo unspecified)	-12.8
Nc1cc(CCC2CN(Cc3cccc(C(=O)O)c3)CCO2)ccn1 (stereo unspecified)	-1.17
Cc1noc(C)c1-c1cccc(CC2CCN(C(=O)c3cc[nH]n3)C2)n1 (stereo unspecified)	2.31
CCn1cc(CN2C[C@@H]3CCCN3C[C@@H]2CCSC)c(C)n1	3.29
O=C(c1cn(-c2ccc(C(F)(F)F)cn2)nn1)N1CCCCCC1	-57.4
Cc1ccc(OCC(=O)Nc2cc(C(=O)O)cc(S(C)(=O)=O)c2)cc1C	-4.95
N#Cc1ccc(CN2CCCC(Cn3cncn3)C2)c(F)c1 (stereo unspecified)	0.762
O=C(CCc1ccccc1)NCC(O)c1c(F)cccc1F (stereo unspecified)	-0.558
Cc1cccc(S(=O)(=O)NCc2cccc(CS(C)(=O)=O)c2)c1	-18.4
CC(NCc1nnc2n1CCCC2)c1nc(Cc2ccccc2)no1 (stereo unspecified)	-45.1
N#CCCN(CCC#N)C(=O)c1cccc(N2CCNC2=O)c1	-18.7
Cc1cccc(NC(=O)[C@@H]2CCCN2Cc2cnc3ccccn23)n1	-7.22
CC(C)NC(=O)Nc1cccc2c1CCN(S(C)(=O)=O)C2	-8.59
Cc1csc(N2CCN(Cc3cscn3)CC2C)n1 (stereo unspecified)	16
CC(=O)N1CCC(CCNC(C)c2cc(C)cc(C)c2)CC1 (stereo unspecified)	-9.8
Cc1noc(C2CCN(CC(=O)N3CCNC(=O)C3)CC2)n1	2.41
CC(=O)N(CCc1ccccc1)CC(=O)Nc1ccccc1C#N	6.59
O=C(c1ccc2nncn2c1)N1CCSC2(CCCCC2)C1	-5.32
COCCOC1CCN(C(=O)NCc2coc3ccccc23)CC1	-8.93
NCc1ccc(N2CCN(c3ncccn3)CC2)c(F)c1	-50.8
Cn1cc(CCCN2CCN(Cc3cccc(O)c3)CC2)cn1	-52.5
CC(NCCCc1cnn(C)c1)c1ccc(Br)s1 (stereo unspecified)	9.59

SMILES	cytotoxicity at 10 µM [%]
CCN(Cc1csc(C)n1)c1cccc(CO)c1	-6.55
CC/C=C(/C)C(=O)NS(=O)(=O)c1ccc(C#N)c(C(F)(F)F)c1	2.99
CC(C)c1ccc(S(=O)(=O)Cc2nc(N)nc(N(C)C)n2)cc1	-11.1
COC(=O)c1ccc(C(=O)NCc2ccc(Br)cc2)cn1	-23.2
CCOCc1ccccc1NC(=O)NC1CCN(C(=O)OCC)CC1	-14.5
Cc1cc(Cl)c2c(c1)C1(NC(=O)c3cccnc3N1)C(=O)N2 (stereo unspecified)	4.97
O=c1ccc(-c2ccccc2F)nn1CCN1CCCS1(=O)=O	-10
CS(=O)(=O)N1CCC2(CC1)CC(NCc1ccccn1)c1ccccc12 (stereo unspecified)	-109
CN1CCN(Cc2ccc(F)cc2)Cc2cccnc21	-80.2
CN(C)C(=O)COCC1CN(Cc2ccsc2)Cc2nccn2C1 (stereo unspecified)	-72.3
O=C(NC1CCC1)c1c2c(N3CCCC3)ncnc2n2ccccc12	-82.4
CC(=O)NCC(=O)N1Cc2nccn2CC(Cn2cccn2)C1 (stereo unspecified)	2.44
Nc1ncc(-c2ccc(NC(=O)[C@@H]3CCCCN3)cc2)cn1	-4.44
Cn1cccc1-c1cc(C(=O)N2CCCC2c2nccs2)[nH]n1 (stereo unspecified)	3.78
Cc1ncc(CC(=O)N2CCC3(CCC(=O)N(CCO)C3)CC2)c(=O)[nH]1	-44.7
O=C(Cc1cn2ccsc2n1)N1CCOCC(O)(CN2CCCC2)C1 (stereo unspecified)	-3.36
Cc1cc(C(=O)NCCC2CN(C)CCO2)c2cccc(C)c2n1 (stereo unspecified)	-2.94
Cc1ccc(-c2nnc(CN3CCCC(O)(CO)CC3)o2)n1C (stereo unspecified)	-2.4
Cc1cccc(OC2CN(C(=O)c3cnn(C)c3)C2)c1	-2.92
CN1CCCCCC1C(=O)N1CCCN(c2ccccc2)CC1 (stereo unspecified)	-6.56
COc1ccc(-c2nc(CN3CCCC(OC)C3)c(C)o2)c(F)c1 (stereo unspecified)	-37.8
COc1nc2ccn(CCc3scnc3C)c(=O)c2cc1C#N	12.8
CNC(=O)C(C)NC(=O)c1cc(COc2ccc(OC)cc2Cl)[nH]n1 (stereo unspecified)	5.27

SMILES	cytotoxicity at 10 µM [%]
Cc1nc2c(c(NCc3cc4ccccc4s3)n1)CCNCC2	-48.3
Cc1cc(C(=O)N2C[C@@H](C(=O)O)[C@H](C(C)C)C2)cs1	-10.4
O=C(CC1CCc2ccccc21)NC1(C(=O)O)CCOCC1 (stereo unspecified)	-2.13
Clc1ccc2cccnc2c1CN1CCCCC1Cn1cncn1 (stereo unspecified)	7.63
Cc1nccn1C1CCCN(C(=O)c2ccc3c(c2)nc(C)n3C)C1 (stereo unspecified)	-9.75
CC(C)c1noc(CN2CCN(C(=O)c3cccnc3O)CC2)n1	-9.86
O=C(c1cccc(OCc2cscn2)c1)N1CCOCC1	-6.13
CNc1cc(N2CCCC2CNCc2csc(C(C)C)n2)ncn1 (stereo unspecified)	-14.9
CC(Cn1cccn1)NC(=O)NCCc1cccnc1 (stereo unspecified)	-5.25
CCn1cnnc1C1CCN(C(=O)c2cc(C)c(C)s2)CC1	-26.9
COc1ccccc1COCC(O)CN1CCC(c2ccn[nH]2)CC1 (stereo unspecified)	-2.54
COc1ccccc1C(O)CNc1c(C#N)c(=O)n(C)c(=O)n1C (stereo unspecified)	-2.9
Cc1nccn1CC1CCCN1S(=O)(=O)Cc1cccc(C#N)c1 (stereo unspecified)	-20.7
CC(C)c1ncc2c(n1)CN(Cc1noc(-c3ccccc3)n1)CC2	-0.414
CC(C)c1nnc2n1CCN(C(=O)c1cccc(S(C)(=O)=O)c1)C2	-28.4
CCC1CN(C(=O)NCc2cccnc2-n2cccn2)CCO1 (stereo unspecified)	-12.5
Cc1nc(C)n(CC2CCCN2Cc2nc3ccccc3c(=O)[nH]2)n1 (stereo unspecified)	-4.35
CCN(Cc1nc2c(cnn2C)c(=O)[nH]1)c1ccccc1	-7.36
Cc1ccc(-c2cnn(CC(=O)NC(C)C)c2)cc1	0.724
N#Cc1cccc(NS(=O)(=O)c2ccc(C(=O)O)cc2F)c1	-3.67
O=C(CCNc1ncccn1)N1CCN(c2nccs2)CC1	-11.6
C1CCCN(CC2CCCN(Cc3noc(C4CC4)n3)C2)CC1 (stereo unspecified)	-12.7
Cc1cnc(CNC(=O)NCc2cccnc2N(C)C)s1	-12.4

SMILES	cytotoxicity at 10 µM [%]
N#Cc1cccc(S(=O)(=O)NC(=O)COc2ccc3c(c2)CCC3)c1	1.33
CN(Cc1noc(C2CC2)n1)C1CCN(Cc2ccncc2)C1 (stereo unspecified)	-10.6
CCN(Cc1ccc2c(c1)OCO2)C(=O)c1ccc(C)[nH]c1=O	-7.21
CCc1n[nH]c(C2CN(C(=O)c3cnc(C)s3)CCO2)n1 (stereo unspecified)	-6.64
Cc1ccc(N2CCCC(NCc3nc(C)c(C)o3)C2)nn1 (stereo unspecified)	-3.18
Cn1nc2c(cc1=O)CN(Cc1nnc(-c3ccco3)o1)CC2	-4.64
Fc1ccc(Cc2cnc(C3CCCN3)cn2)cc1 (stereo unspecified)	-9.77
Cc1cnnn1Cc1nnn2c1CN(Cc1cccs1)CCC2	8.28
O=C(c1cccs1)N1CC[C@@H]2CN(C3CCOCC3)CCO[C@@H]2C1	-110
Cc1nc(CN2CCC3(CC2)NC(=O)CC3c2ccncc2)cs1 (stereo unspecified)	5.79
COc1cccc(-c2noc(C3CCN(Cc4ccccc4C)C3)n2)c1 (stereo unspecified)	-6.88
Cc1ccc(CN2CC(C(=O)Nc3ccccc3)C3(CCOCC3)C2)s1 (stereo unspecified)	-17.5
CN(C)C(=O)COCc1nnc2n1CCN(Cc1ccoc1)C2	8.49
c1cc(CN2C[C@@H]3OCCN(CC4CCCO4)[C@@H]3C2)cs1 (stereo partly specified)	-76.9
Cc1nc(C2(O)CCCNCC2)sc1CCOc1ccc(F)c(F)c1 (stereo unspecified)	-21.4
O=C(c1ccc[nH]1)N1CCCn2c(CNC3CCC3)nnc2C1	-105
c1cncc(OC[C@@H]2CC[C@H]3[C@H](CCN3Cc3cccs3)O2)c1	6.23
CNc1nc2cn(CCc3ccc(F)cc3)c(=O)c-2c[nH]1	7.55
CCNc1nc2cn(-c3ccc(OC(F)(F)F)cc3)c(=O)c-2c[nH]1	11.8
